According to ChEMBL document CHEMBL5032512, “A Photohormone for Light-Dependent Control of PPARα in Live Cells” (J Med Chem, 2021):
Activity calls are given as the source filed them. No cut-off for these calls is given here.

What was measured:
[1] = target: T1, Peroxisome proliferator-activated receptor delta (Homo sapiens) (UniProt Q03181); experiment: Agonist activity at Gal4-fused human PPARdelta LBD transfected in HEK293T cells assessed as maximal relative activation incubated for 14 to 16 hrs by dual-Glo luciferase assay relative to L165,041; format: cell-based; details: time 14-16 hrs
T1 sequence (whole entry): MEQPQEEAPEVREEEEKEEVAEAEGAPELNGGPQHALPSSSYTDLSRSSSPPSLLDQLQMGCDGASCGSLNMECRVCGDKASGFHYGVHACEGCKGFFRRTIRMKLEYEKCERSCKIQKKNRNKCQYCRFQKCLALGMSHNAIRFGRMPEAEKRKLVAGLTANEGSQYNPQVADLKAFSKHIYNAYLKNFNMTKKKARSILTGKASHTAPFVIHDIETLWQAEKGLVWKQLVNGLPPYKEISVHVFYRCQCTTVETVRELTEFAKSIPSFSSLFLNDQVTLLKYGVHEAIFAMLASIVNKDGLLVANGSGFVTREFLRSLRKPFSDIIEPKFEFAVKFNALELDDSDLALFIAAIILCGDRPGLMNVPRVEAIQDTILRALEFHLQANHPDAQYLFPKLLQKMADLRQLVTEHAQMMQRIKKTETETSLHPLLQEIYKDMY
Procedure, shortened: (§1)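 HEK293T cells transiently transfected with pFR-Luc, pRL-SV40 and Gal4 fusion of human PPAR hinge region plus LBD. Compound added 5 h later in Opti-MEM with 0.1% DMSO, then left overnight (14−16 h). Dual-Glo firefly/Renilla luciferase read, giving RLU. Fold activation is taken against the DMSO control. Max relative activation is set against 1 μM GW7647 (α) or L165,041 (δ). EC50 from a four-parameter fit. Duplicates, ≥3 independent runs.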

[2] = target: T2, Peroxisome proliferator-activated receptor delta (Homo sapiens, UniProt Q03181); experiment: Agonist activity at Gal4-fused human PPARdelta LBD transfected in HEK293T cells assessed as transcriptional activation incubated for 14 to 16 hrs by dual-Glo luciferase assay; format: cell-based; procedure, shortened: as §1
T2 sequence (Q03181 whole entry): T1 sequence (whole entry)

[3] = target: T3, Peroxisome proliferator-activated receptor alpha (Homo sapiens) (UniProt Q07869); experiment: Agonist activity at Gal4-fused human PPARalpha LBD transfected in HEK293T cells assessed as maximal relative activation incubated for 14 to 16 hrs by dual-Glo luciferase assay relative to GW7647; format: cell-based; details: time 14-16 hrs; procedure, shortened: as §1
T3 sequence (whole entry): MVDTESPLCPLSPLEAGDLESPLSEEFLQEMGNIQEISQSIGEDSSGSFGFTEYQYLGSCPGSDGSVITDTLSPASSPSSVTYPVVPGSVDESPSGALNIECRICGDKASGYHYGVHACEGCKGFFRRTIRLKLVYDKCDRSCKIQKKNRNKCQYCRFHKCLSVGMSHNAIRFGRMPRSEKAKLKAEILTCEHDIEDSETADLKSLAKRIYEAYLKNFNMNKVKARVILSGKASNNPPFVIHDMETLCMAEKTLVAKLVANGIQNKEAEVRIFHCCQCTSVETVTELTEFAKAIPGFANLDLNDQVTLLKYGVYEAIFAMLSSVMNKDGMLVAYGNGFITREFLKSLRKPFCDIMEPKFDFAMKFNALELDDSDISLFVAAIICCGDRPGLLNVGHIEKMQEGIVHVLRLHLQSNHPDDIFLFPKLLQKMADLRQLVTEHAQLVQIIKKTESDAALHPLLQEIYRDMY

[4] = target: T4, Peroxisome proliferator-activated receptor alpha (Homo sapiens, UniProt Q07869); experiment: Agonist activity at Gal4-fused human PPARalpha LBD transfected in HEK293T cells assessed as transcriptional activation incubated for 14 to 16 hrs by dual-Glo luciferase assay; format: cell-based; procedure, shortened: as §1
T4 sequence (Q07869 whole entry): T3 sequence (whole entry)

[5] = Photostability of compound assessed as photochemical switch by measuring trans-isoform at 50 uM incubated for 8 hrs followed by irradiation with 460 nm UV light for 3 mins by HPLC analysis; format: physicochemical
[6] = target: T3, Peroxisome proliferator-activated receptor alpha (Homo sapiens); experiment: Agonist activity at human Gal4-PPARalpha transfected in HEK293T cells assessed as increase in mCherry fluorescence at 10 nM incubated for 8 hrs followed by irradiation with 365 nm UV light for 3 mins by fluorescence microscopic analysis; format: cell-based
Procedure, shortened: (§2)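 Live HEK293T cells carrying UAS-mCherry-NLS plus Gal4-PPARα-LBD were treated with compound in 0.1% DMSO. mCherry read (ex 585, em 610 nm) hourly from 8 to 24 h and at 36 h. At 8 h, isomers switched by 3 min illumination at 365 or 460 nm. cis state held by Cell DISCO. Fold intensity against DMSO. n = 3.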

[7] = target: T3, Peroxisome proliferator-activated receptor alpha (Homo sapiens); experiment: Agonist activity at human Gal4-PPARalpha transfected in HEK293T cells assessed as increase in mCherry fluorescence at 10 nM incubated for 40 hrs by fluorescence microscopic analysis; format: cell-based
Procedure, shortened: (§3)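 HEK293T cells transfected separately with UAS-mCherry-NLS plus Gal4-PPARα-LBD, or […]-GFP plus Gal4-PPARδ-LBD. Cells pooled 5 h later and reseeded with compound in 0.1% DMSO. cis form preirradiated 3 min at 365 nm, then held with 75 ms 370 nm pulses every 15 s. Microscope images taken at 40 h. Integrated density set against 1 μM reference agonist. Duplicates, two independent runs.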

[8] = target: T3, Peroxisome proliferator-activated receptor alpha (Homo sapiens); experiment: Agonist activity at human Gal4-PPARalpha transfected in HEK293T cells assessed as increase in mCherry fluorescence at 300 nM incubated for 40 hrs by fluorescence microscopic analysis; format: cell-based; details: filed as agonist; procedure, shortened: as §3
[9] = target: T1, Peroxisome proliferator-activated receptor delta (Homo sapiens); experiment: Agonist activity at human Gal4-PPARdelta transfected in HEK293T cells assessed as increase in eGFP fluorescence at 300 nM incubated for 40 hrs by fluorescence microscopic analysis; format: cell-based; procedure, shortened: as §3
[10] = target: T5, Peroxisome proliferator-activated receptor gamma (Homo sapiens, UniProt P37231); experiment: Agonist activity at Gal4-fused human PPARgamma LBD transfected in HEK293T cells assessed as transcriptional activation incubated for 14 to 16 hrs by dual-Glo luciferase assay; format: cell-based
T5 sequence (P37231 whole entry): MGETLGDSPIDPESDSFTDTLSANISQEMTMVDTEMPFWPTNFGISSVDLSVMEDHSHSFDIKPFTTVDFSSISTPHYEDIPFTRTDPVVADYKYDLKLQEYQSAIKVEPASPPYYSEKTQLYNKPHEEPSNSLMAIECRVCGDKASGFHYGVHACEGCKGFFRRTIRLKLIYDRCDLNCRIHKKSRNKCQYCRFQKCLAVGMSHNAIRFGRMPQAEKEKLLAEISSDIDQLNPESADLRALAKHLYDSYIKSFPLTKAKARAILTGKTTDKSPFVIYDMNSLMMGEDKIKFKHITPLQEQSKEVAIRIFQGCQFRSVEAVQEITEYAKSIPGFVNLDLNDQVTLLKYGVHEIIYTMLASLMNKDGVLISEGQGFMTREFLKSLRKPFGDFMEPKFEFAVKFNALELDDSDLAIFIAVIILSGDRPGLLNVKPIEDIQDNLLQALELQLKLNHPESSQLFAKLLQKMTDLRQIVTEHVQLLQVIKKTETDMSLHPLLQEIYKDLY

HEK-293T = experiment: Cytotoxicity against HEK293T cells assessed as reduction in cell viability at >= 6 uM; format: cell-based; details: human
[11] = Microsomal stability in Sprague-Dawley rat liver microsomes assessed as half life at 10 uM measured up to 60 mins in presence of NADPH regenerating system by HPLC-UV analysis; format: ADME, Microsome
Procedure, shortened: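 Compound at 10 μM final, preincubated 5 min at 37 °C in 0.1 M phosphate pH 7.4 with NADPH-regenerating system. Reaction started with Sprague-Dawley rat liver microsomes and stopped with cold methanol at 0, 15, 30 and 60 min. Remaining compound measured by HPLC-UV at 254/280 nm against external calibration. Controls run without NADPH and with heat-inactivated microsomes. Half-life from log-linear fit. Three independent runs.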

[12] = Photostability of compound assessed as photochemical switch by measuring cis-isoform at 50 uM incubated for 8 hrs followed by irradiation with 365 nm UV light for 3 mins by HPLC analysis; format: physicochemical
[13] = target: T3, Peroxisome proliferator-activated receptor alpha (Homo sapiens); experiment: Agonist activity at human Gal4-PPARalpha transfected in HEK293T cells assessed as increase in mCherry fluorescence at 10 nM measured after 8 to 24 hrs by fluorescence microscopic analysis; format: cell-based; details: filed as agonist, time 8-24 hrs; procedure, shortened: as §2
[14] = target: T3, Peroxisome proliferator-activated receptor alpha (Homo sapiens); experiment: Agonist activity at human Gal4-PPARalpha transfected in HEK293T cells assessed as increase in mCherry fluorescence at 10 nM incubated for 8 hrs followed by irradiation with 460 nm UV light for 3 mins by fluorescence based analysis; format: cell-based; details: filed as agonist; procedure, shortened: as §2

Row | max activation ([1]; filed as agonist) [%] | EC50 [2] [nM] | max activation ([3]; filed as agonist) [%] | EC50 [4] [nM] | Stability [5] | Activity [6] | Activity [7] | Activity [8] | Activity [9] | max activation [1] [%] | max activation [3] [%] | EC50 [10] [nM] | half-life at 10 µM [11] [h] | Stability [12] | Activity [13] | Activity ([7]; filed as agonist) | Activity [14] | SMILES | Activity (HEK-293T)
1 | 41 | 3000 | 43 | 240 | Stable | inactive | inactive | Active | inactive |  |  |  |  |  |  |  |  | Cc1cc(/N=N\c2ccccc2)ccc1OCCc1ccc(OC(C)(C)C(=O)O)cc1 | 
2 |  | 1420 |  | 660 |  |  |  |  |  | 33 | 24 | > 10000 |  |  |  |  |  | Cc1ccc(/N=N/c2ccc(OCCc3ccc(OC(C)(C)C(=O)O)cc3)cc2)cc1 | Non-Toxic
3 | 45 | 540 |  | 7 |  |  |  | Active | inactive |  | 38 |  | 1.72 | Stable | Active | Active | Active | Cc1cc(/N=N/c2ccccc2)ccc1OCCc1ccc(OC(C)(C)C(=O)O)cc1 | 
